An excerpt weighted towards active compounds, which were near 9.6% of everything screened.
bCat nuc transl: alters nuclear translocation of beta-catenin in HeLa cells. immunofluorescence imaging. 190,000 compounds, 0.3% hits. nuclear translocation activity, % at 5 µM;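 active = nuclear translocation activity above 50% at 5 µM, with a well cell count of 50 or more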;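 also: per-cell ratio of nuclear to cytoplasmic median beta-catenin stain intensity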
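Test system: HeLa cells, endogenous beta-catenin; Compound: single 5 µM dose plus 0.02–20 µM confirmation series; Times: compound exposure 24 h at 37°C; Signal: fluorescence imaging of beta-catenin antibody stain plus DAPI; Read-out: % activation, nuclear-to-cytoplasmic median beta-catenin signal ratio per cell.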
Ba/F3 V617F tox: lowers viability of Ba/F3 cells expressing EpoR and JAK2V617F | ATP luminescence | inhibition, % at 5.6 µM | 220,000 compounds, 1.1% hits | AID 1446;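 active = inhibition above the campaign mean plus 3 SD over all tested compounds, cut at about 24% in these data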;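 also: cytokine-independent growth of Ba/F3 cells driven by EpoR plus mutant JAK2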
BaF3 parental: reduces parental Ba/F3 cell viability, JAK2V617F counter-screen; CellTiter-Glo ATP luminescence; inhibition, % at 5.6 µM; 220,000 compounds, 1.1% hits;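 active = inhibition above a per-campaign cutoff, the mean inhibition of all tested compounds plus 3 SD, cut at about 27% in these data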
APP 5UTR inh: APP translation inhibition; inhibition, % at 2 µM; SH-SY5Y APP 5'UTR-luciferase reporter, luminescence; 190,000 compounds, 0.82% hits; AID 1285;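 active = inhibition above a set limit, derived from the sample mean plus 3 SD, cut at about 45% in these data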
Lmaj promast: Leishmania major promastigote growth inhibition. Leishmania major promastigotes, resazurin fluorescence viability. inhibition, % at 10 µM. 200,000 compounds, 9% hits. AID 1063; in the data active = inhibition above about 50%;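 also: promastigotes grown with compound for 44 hours at 28 °C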
MT stabilizer: microtubule stabilizers in HeLa cells; 200,000 compounds, 0.83% hits; % tubulin-high responders, % at 10 µM; HeLa tubulin immunostaining HCS, 24 h; share of cells brighter than vehicle mean+2SD;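 active = plate Z-score above 3 for both tubulin-high and condensed-nucleus cell shares, with cell loss under 80%, at 10 µM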;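 also: anti alpha tubulin signal scored within the nucleus-defined area of each cell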
Large screens that a line does not name were inactive.

C/C(=C\C(=O)c1ccncc1)Nc1ccccc1O	Lmaj promast 57 (no result: bCat nuc transl)
CNC1(c2nnnn2-c2ccccc2C)CCOC(C)(C)C1 (centres undefined)	none (no result: APP 5UTR inh, Lmaj promast, MT stabilizer)
O=C(CN1CCC(Cc2ccccc2)CC1)N1CCc2ccccc2C1	Lmaj promast 79.4
Cc1ccc(NC(=S)N2CCCC(O)C2)cc1 (centres undefined)	none
CCNC(=O)NC(=O)C(C)OC(=O)c1oc2ccccc2c1CSC1CCCCC1 (centres undefined)	Lmaj promast 71.8 (no result: bCat nuc transl)
CC(C)c1ccccc1NC(=O)c1cccc(NC(=O)c2ccccc2)c1	Lmaj promast 91
CCOC(=O)N1CCN(S(=O)(=O)c2ccc(C(=O)Nc3ccc4c(c3)C(=O)NC4=O)cc2)CC1	Lmaj promast 55.6
CC(=O)N1CCCc2cc(S(=O)(=O)N3CCc4ccccc4C3)ccc21	Lmaj promast 98
COc1cc(CNCCc2c[nH]c3ccccc23)ccc1OCc1ccc(F)cc1	Lmaj promast 100.4
COc1ccc(-n2c(C)cc(/C=C3\SC(=S)N(Cc4ccco4)C3=O)c2C)cc1	Lmaj promast 68 (no result: bCat nuc transl)
CC1CCN(C2CCN(S(=O)(=O)c3ccc(F)cc3)CC2)CC1	Lmaj promast 90
CN(C)S(=O)(=O)c1cccc(NC(=O)CNCC2CCCCC2)c1	Lmaj promast 84
COc1ccccc1NC(=S)NCCc1c[nH]c2ccccc12	none
CCn1c(SCc2nnc(-c3ccccc3)o2)nnc1-c1ccc(S(=O)(=O)N2CCCC2)cc1	Lmaj promast 99
Cc1ccc(C(=O)NC(=S)NCCCN2CCOCC2)cc1	Lmaj promast 65
O=C(c1ccccc1)c1ccc(OCC(O)CN2CCCCC2)cc1 (centres undefined)	Lmaj promast 89
COc1ccccc1/C=C(/C(=O)OCC(=O)N(C)Cc1ccccc1)c1ccccc1	none
CCSCc1nc2ccccn2c1Br	none
COc1ccc(CCN(Cc2cc3cccc(C)c3[nH]c2=O)C(=O)NC2CCCCC2)cc1OC	none
CC1CCN(CCNC(=S)Nc2ccc(Cl)cc2)CC1	Lmaj promast 66
Cc1ccc(OCCOCCn2ccnc2)c(Br)c1	Lmaj promast 91.5
CCOC(=O)C1=C(N)n2c(s/c(=C\c3ccco3)c2=O)=C(C(=O)OC(C)C)C1c1ccco1 (centres undefined)	none
Cc1ccc(C2CC(=O)NC(SCc3ccccc3)=C2C#N)cc1 (centres undefined)	Lmaj promast 61
O=C(NCc1cccnc1)NC1(C(F)(F)F)Oc2ccc(Cl)cc2O1 (centres undefined)	Ba/F3 V617F tox 52, BaF3 parental 39
O=C(CN1CCCCC1)NC(=O)NC1CCCC1	none
O=C(NC(=S)NCCN1CCOCC1)c1ccccc1	none
CCCCCCOc1ccc(OC(=O)c2ccncc2)cc1	Ba/F3 V617F tox 44, BaF3 parental 32
O=C(Nc1cc(=O)[nH]c(=O)[nH]1)c1cccc(Br)c1	BaF3 parental 37, MT stabilizer 25
CC(C)OC(=O)CSc1nnc2c(n1)[nH]c1ccc(F)cc12	none
CCCC(=O)NC(c1ccccc1Cl)c1c(O)ccc2ccccc12 (centres undefined)	Lmaj promast 100
O=C(Cn1c(/C=C/c2ccccc2)nc2ccccc21)Nc1ccc(F)cc1	Lmaj promast 63
COc1ccc(NC(=O)CC2(Cc3ccccc3)CCOC(C)(C)C2)cc1 (centres undefined)	Lmaj promast 55 (no result: bCat nuc transl)
Cc1c(C(=O)N2CCc3ccccc3C2)oc2ccc(S(=O)(=O)N3CCCCCC3)cc12	Lmaj promast 66
CCCOC1CCCN(C(=O)CCc2nnc(CCCCc3ccccc3)o2)C1 (centres undefined)	none
Cc1ccc(NP(=O)(c2ccc(N(C)C)cc2NC(=O)c2cccs2)N2CCOCC2)cc1 (centres undefined)	none
CN(NC(=O)/C=C/C(=O)O)c1ncc(C(F)(F)F)cc1Cl	none
O=C1C2N=NN(CC(=O)N3N=C(c4ccccc4)CC3c3ccc([N+](=O)[O-])cc3)C2C(=O)N1c1ccccc1 (centres undefined)	none
CCOC(=O)c1ccc(N2C(=O)CC(N3CCC(Nc4ccc(F)cc4)CC3)C2=O)cc1 (centres undefined)	BaF3 parental 49
CCNC(=S)NNC(=O)CCn1cc(C)cn1	none (no result: bCat nuc transl)
O=C(NCc1cccnc1)/C(=C/c1ccc(-c2cccc(C(F)(F)F)c2)o1)NC(=O)c1ccccc1	Lmaj promast 84
O=C(NCc1ccco1)C1CC(c2ccc(Cl)c(Cl)c2)=NO1 (centres undefined)	none
CCCCn1c(=N)n(CC(=O)C(C)(C)C)c2ccccc21	none
O=C(CNc1ccccc1)N/N=C/c1ccc([N+](=O)[O-])cc1	none
Cc1cc(Oc2ccccc2)nc2ccc(O)cc12	none (no result: Ba/F3 V617F tox, BaF3 parental, APP 5UTR inh, Lmaj promast, MT stabilizer)
Cc1ccc(Cl)c(OCCCCN(C)Cc2ccccc2)c1	Lmaj promast 90.6
Clc1cccc(OCCn2cncn2)c1Cl	none (no result: bCat nuc transl)
O=C1CNC(=O)N1CC(=O)N1CCCc2ccccc21	none (no result: bCat nuc transl)
Cn1c(NC(=O)c2ccccc2NC(=O)C(C)(C)C)nc2ccccc21	Lmaj promast 77
CCOC(=O)N1CCC(NS(=O)(=O)c2ccc(NC(C)=O)c(Cl)c2)CC1	none (no result: APP 5UTR inh, Lmaj promast, MT stabilizer)
S=c1[nH]nc(Cc2ccc(Cl)cc2)o1	none (no result: APP 5UTR inh, Lmaj promast, MT stabilizer)
CCCCC(=O)NC(=S)Nc1cccc(NC(=O)c2ccco2)c1	none
CCN(Cc1ccccc1)C(c1ccccn1)c1nnnn1C(C)(C)CC (centres undefined)	none
CC(C)OP(=O)(c1ccccc1)c1ccccc1	none (no result: bCat nuc transl)
Cc1ccc(SCC(=O)NCCN2C(=O)CSC2=O)c(C)c1	none
O=S(=O)(c1cccs1)N1CCN(CC(O)COC2CCCc3ccccc32)CC1 (centres undefined)	none
COc1cc(CNCCc2ccccc2F)ccc1OCc1ccc(Cl)nc1	Lmaj promast 100 (no result: bCat nuc transl)
O=c1c2cn[nH]c2nc(SCc2c(F)cccc2F)n1-c1ccc(Cl)cc1	none
c1cncc(C(c2nnnn2C2CCCC2)N2CCN(Cc3ccc4c(c3)OCO4)CC2)c1 (centres undefined)	Lmaj promast 91.0
O=C(COC(=O)C1Cc2ccccc2CN1C(=O)c1ccccc1Cl)Nc1ccc(N2CCOCC2)cc1 (centres undefined)	Lmaj promast 77
CCCCN(CC)S(=O)(=O)c1ccc2c(c1)CCCN2C(C)=O	none
Cc1ccc(NC(=O)CN2C(=O)/C(=C3\SC(=S)N(C4CCS(=O)(=O)C4)C3=O)c3ccccc32)cc1 (centres undefined)	Lmaj promast 90.6
Cc1cc(OCCN2CC(C)OC(C)C2)ccc1[N+](=O)[O-] (centres undefined)	Lmaj promast 76
COc1ccc(/C=N/NC(=S)Nc2ccccc2[N+](=O)[O-])cc1O	Lmaj promast 56.8
COC(=O)CC/C(O)=C1\C(=O)CC(C)(C)CC1=NCCc1nc2ccccc2[nH]1	none (no result: bCat nuc transl)
